Measured values as given in ChEMBL document CHEMBL1157704, “Potent activity against K562 cells by polyamide-seco-CBI conjugates targeting histone H4 genes” (Bioorg Med Chem, 2010).
Active and inactive are the calls of the source.

Assays:
K562 [1] = experiment: Effect on JUN gene expression in human K562 cells assessed as change in mRNA transcript expression at 10 nM after 48 hrs by DNA microarray analysis relative to control; format: functional
Outline: (§1)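 K562 CML cells (b3a2 Bcr-Abl) in standard ATCC-recommended culture, exposed once to 10 nM conjugate and harvested at 48 h. Untreated controls were also collected at 48 h. Transcripts were profiled on Human Gene 1.0 ST whole-genome oligonucleotide arrays, and each treated level was expressed relative to the untreated control, with a cutoff of at least twofold change.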

K562 [2] = experiment: Effect on PLA2G6 gene expression in human K562 cells assessed as change in mRNA transcript expression at 10 nM after 48 hrs by DNA microarray analysis relative to control; format: functional; outline: as §1
K562 [3] = experiment: Effect on C0MMD1 gene expression in human K562 cells assessed as change in mRNA transcript expression at 10 nM after 48 hrs by DNA microarray analysis relative to control; format: functional
Outline: (§2)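 Transcripts were profiled on Affymetrix GeneChip Human Gene 1.0 ST arrays in K562 cells treated at 10 nM. Treated cells were collected at 6, 12, 24 and 48 h; untreated controls were collected at 48 h. Transcripts changed at least twofold versus control were scored.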

K562 [4] = experiment: Effect on PRF1 gene expression in human K562 cells assessed as change in mRNA transcript expression at 10 nM after 48 hrs by DNA microarray analysis relative to control; format: functional; outline: as §1
K562 [5] = experiment: Effect on AMN1 gene expression in human K562 cells assessed as change in mRNA transcript expression at 10 nM after 48 hrs by DNA microarray analysis relative to control; format: functional; outline: as §2
K562 [6] = experiment: Effect on C3 gene expression in human K562 cells assessed as change in mRNA transcript expression at 10 nM after 48 hrs by DNA microarray analysis relative to control; format: functional; outline: as §2
K562 [7] = experiment: Cell cycle arrest in human K562 cells assessed as increase in accumulation at S phase at 125 to 250 nM after 48 hrs propidium iodide staining-based FACS analysis; format: functional
Outline: (§3)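 K562 cells, from ATCC and kept under ATCC-recommended conditions, were treated for 48 h and pelleted at 200g for 5 min. They were resuspended in PBS, fixed with prechilled 70% ethanol and stained with propidium iodide at 50 µg/mL. DNA content was read by flow cytometry to assign the G0–G1, S and G2–M fractions; sub-2C DNA content was taken as apoptosis.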

K562 [8] = experiment: Effect on HIST1H2B gene expression in human K562 cells assessed as change in mRNA transcript expression at 10 nM after 48 hrs by DNA microarray analysis relative to control; format: functional; outline: as §2
K562 [9] = experiment: Effect on RP11-195B gene expression in human K562 cells assessed as change in mRNA transcript expression at 10 nM after 48 hrs by DNA microarray analysis relative to control; format: functional; outline: as §1
K562 [10] = experiment: Effect on SLFN14 gene expression in human K562 cells assessed as change in mRNA transcript expression at 10 nM after 48 hrs by DNA microarray analysis relative to control; format: functional; outline: as §1
K562 [11] = experiment: Effect on HSPA1B gene expression in human K562 cells assessed as change in mRNA transcript expression at 10 nM after 48 hrs by DNA microarray analysis relative to control; format: functional; outline: as §1
K562 [12] = experiment: Effect on LOC10012 gene expression in human K562 cells assessed as change in mRNA transcript expression at 10 nM after 48 hrs by DNA microarray analysis relative to control; format: functional; outline: as §1
K562 [13] = experiment: Effect on HIST1H4K gene expression in human K562 cells assessed as down-regulation of mRNA transcript expression at 10 nM after 48 hrs by DNA microarray analysis relative to control; format: functional; outline: as §1
K562 [14] = experiment: Downregulation of histone H4C mRNA expression in human K562 cells at 125 nM after 48 hrs by real-time PCR analysis; format: functional, cell-based
Outline: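 K562 cells were treated for 48 h, and H4c and H4e mRNA were measured by one-step real-time RT-PCR. Reverse transcription ran at 50 °C for 10 min, then hot-start activation at 95 °C for 15 min. Cycling was 45 cycles of 95 °C 15 s, 55 °C 30 s and 72 °C 30 s. Levels were normalized to GAPDH mRNA; error bars are SD.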

K562 [15] = experiment: Effect on HIST1H2A gene expression in human K562 cells assessed as change in mRNA transcript expression at 10 nM after 48 hrs by DNA microarray analysis relative to control; format: functional; outline: as §2
K562 [16] = experiment: Cell cycle arrest in human K562 cells assessed as increase in accumulation at G2/M phase at 125 to 250 nM after 48 hrs propidium iodide staining-based FACS analysis; format: functional; outline: as §3
K562 [17] = experiment: Effect on HIST1H3D gene expression in human K562 cells assessed as change in mRNA transcript expression at 10 nM after 48 hrs by DNA microarray analysis relative to control; format: functional; outline: as §2
K562 [18] = experiment: Effect on RHCE/RHD gene expression in human K562 cells assessed as change in mRNA transcript expression at 10 nM after 48 hrs by DNA microarray analysis relative to control; format: functional; outline: as §1
K562 [19] = experiment: Effect on HIST1H4D gene expression in human K562 cells assessed as down-regulation of mRNA transcript expression at 10 nM after 48 hrs by DNA microarray analysis relative to control; format: functional; outline: as §2
K562 [20] = experiment: Effect on HIST1H4H gene expression in human K562 cells assessed as down-regulation of mRNA transcript expression at 10 nM after 48 hrs by DNA microarray analysis relative to control; format: functional; outline: as §1
K562 [21] = experiment: Effect on HTR1F gene expression in human K562 cells assessed as change in mRNA transcript expression at 10 nM after 48 hrs by DNA microarray analysis relative to control; format: functional; outline: as §1
K562 [22] = experiment: Cell cycle arrest in human K562 cells assessed as decrease in accumulation at G1 phase at 125 to 250 nM after 48 hrs propidium iodide staining-based FACS analysis; format: functional; outline: as §3
K562 [23] = experiment: Effect on ITGB3 gene expression in human K562 cells assessed as change in mRNA transcript expression at 10 nM after 48 hrs by DNA microarray analysis relative to control; format: functional; outline: as §1
K562 [24] = experiment: Effect on CD52 gene expression in human K562 cells assessed as change in mRNA transcript expression at 10 nM after 48 hrs by DNA microarray analysis relative to control; format: functional; outline: as §2
K562 [25] = experiment: Effect on LOC85389 gene expression in human K562 cells assessed as change in mRNA transcript expression at 10 nM after 48 hrs by DNA microarray analysis relative to control; format: functional; outline: as §1
K562 [26] = experiment: Effect on TDRG1 gene expression in human K562 cells assessed as change in mRNA transcript expression at 10 nM after 48 hrs by DNA microarray analysis relative to control; format: functional; outline: as §1
K562 [27] = experiment: Effect on STAG1 gene expression in human K562 cells assessed as change in mRNA transcript expression at 10 nM after 48 hrs by DNA microarray analysis relative to control; format: functional; outline: as §1
K562 [28] = experiment: Effect on MYL4 gene expression in human K562 cells assessed as change in mRNA transcript expression at 10 nM after 48 hrs by DNA microarray analysis relative to control; format: functional; outline: as §1

**Q.** Which results are given for `CC(=O)Nc1cn(C)c(C(=O)Nc2cn(C)c(C(=O)NCCC(=O)Nc3cn(C)c(C(=O)NCCCC(=O)Nc4cc(C(=O)Nc5cn(C)c(C(=O)Nc6ccc7[nH]c(C(=O)N8CC(CCl)c9c8cc(O)c8ccccc98)cc7c6)n5)n(C)c4)n3)n2)n1` (stereo not drawn)?
**A.** fold change (FC) (K562 [1]): >=2; fold change (FC) (K562 [2]): >=2; fold change (FC) (K562 [3]): >=2; fold change (FC) (K562 [4]): >=2; fold change (FC) (K562 [5]): >=2; fold change (FC) (K562 [6]): >=2; Activity (K562 [7]): Active; fold change (FC) (K562 [8]): >=2; fold change (FC) (K562 [9]): >=2; fold change (FC) (K562 [10]): >=2; fold change (FC) (K562 [11]): >=2; fold change (FC) (K562 [12]): >=2; fold change (FC) (K562 [13]): 2.71; Activity (K562 [14]): Active; fold change (FC) (K562 [15]): >=2; Activity (K562 [16]): Active; fold change (FC) (K562 [17]): >=2; fold change (FC) (K562 [18]): >=2; fold change (FC) (K562 [19]): 2.43; fold change (FC) (K562 [20]): 2.11; fold change (FC) (K562 [21]): >=2; Activity (K562 [22]): Active; fold change (FC) (K562 [23]): >=2; fold change (FC) (K562 [24]): >=2; fold change (FC) (K562 [25]): >=2; fold change (FC) (K562 [26]): >=2; fold change (FC) (K562 [27]): >=2; fold change (FC) (K562 [28]): >=2
